Compounds with a hit are over-represented: about 1.5% of the library has one in this group of screens.
APJ antag: APJ receptor antagonism | AID 2521 | CHO-K1 APJ beta-arrestin complementation, luminescence | inhibition, % at 20 µM | P35414 | 330,000 compounds, 0.32% hits;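 active = inhibition above about 40% at 20 µM, limit read from the data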;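 note: cells challenged with 10 nM apelin-13 agonist together with compound; plate controls were apelin-13 plus DMSO wells for no effect and DMSO wells lacking apelin-13 for full effect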
Target sequence (P35414 whole entry, looked up): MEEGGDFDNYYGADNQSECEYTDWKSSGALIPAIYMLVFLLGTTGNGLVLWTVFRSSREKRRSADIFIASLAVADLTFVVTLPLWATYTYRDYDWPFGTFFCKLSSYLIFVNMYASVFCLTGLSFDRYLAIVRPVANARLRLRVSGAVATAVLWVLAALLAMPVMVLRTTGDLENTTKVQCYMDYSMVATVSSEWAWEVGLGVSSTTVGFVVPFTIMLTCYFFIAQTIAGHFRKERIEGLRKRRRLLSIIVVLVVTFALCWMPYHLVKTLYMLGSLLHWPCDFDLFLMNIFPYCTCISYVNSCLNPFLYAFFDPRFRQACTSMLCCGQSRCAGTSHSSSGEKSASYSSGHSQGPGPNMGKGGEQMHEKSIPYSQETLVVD
EBI2 block: blocks human EBI2 receptor beta-arrestin signaling | P32249 | EBI2 beta-arrestin recruitment, luminescence, 7a,25-OHC stimulated | inhibition, % at 5 µM | 360,000 compounds, 0.81% hits | AID 651636; in the data active = inhibition above about 38%;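 note: enzyme fragment complementation signal reports receptor beta-arrestin coupling in cells; 0% = agonist plus DMSO wells and 100% = wells without agonist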
APJ agonist: APJ receptor agonism; P35414; CHO-K1 APJ PathHunter beta-arrestin, luminescence; 0% DMSO wells, 100% apelin; activation, % at 20 µM; 330,000 compounds, 0.11% hits;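 active = activation more than six SD over the plate average, tested at 20 µM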;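 note: 0% = DMSO alone and 100% = apelin-13 at 10 nM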
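Assay system: engineered CHO-K1 APJ arrestin reporter cells; Amount: 1000 CHO-K1 reporter cells seeded per well; Dosing: one dose, 20 µM compound, 1% DMSO; Times: compound stimulation 90 min at 25 °C, detection 60 min; Measured by: luminescent beta-gal fragment complementation, chemiluminescent substrate; Read-out: APJ–arrestin association signal; Controls: DMSO vs Apelin-13 10 nM.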
CXCR6 block: inhibitors of human CXCR6 receptor | O00574 | CHO-K1 PathHunter CXCR6 beta-arrestin, luminescence | inhibition, % at 20 µM | 360,000 compounds, 0.36% hits | AID 602244; in the data active = inhibition above about 34%, passing the limit was not always enough;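 note: antagonist mode with CXCL16 agonist at 10 nM final; 0% = 10 nM CXCL16 with DMSO and 100% = unstimulated wells without agonist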
CCR6 antag: blocks CCL20-driven beta-arrestin recruitment at human CCR6. P51684. CHO-K1 CCR6 PathHunter beta-arrestin, luminescence, CCL20-stimulated. inhibition, % at 20 µM. 340,000 compounds, 0.49% hits. AID 493098;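 active = compounds whose inhibition of the agonist-driven luminescence signal at 20 µM reaches about 50%, limit read from the data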;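 note: cells stimulated with CCL20 at 14 nM final; plate controls were DMSO with CCL20 for no effect and DMSO without agonist for full effect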
EBI2 conf: confirmation of human EBI2 receptor antagonists | shares compounds with EBI2 block | EBI2 beta-arrestin luminescence, 7a,25-OHC antagonism | inhibition, % at 5 µM | 2,400 compounds, 29% hits;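 active = inhibition of at least 50%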
EBI2 ag: counter-screen for EBI2 antagonists: EBI2 agonist activity; shares compounds with EBI2 block; EBI2-expressing cells, agonist mode, luminescence, 60 min; 0% vehicle, 100% 7α,25-dihydroxycholesterol control; activation, % at 5 µM; 2,400 tested, under 10 active;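 active = activation of at least 50%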
bGal counter: beta-galactosidase inhibition counter-screen; shares compounds with EBI2 block; purified beta-galactosidase, luminescent Galacton Star, 15 min; inhibition, % at 5 µM; 2,400 compounds, 1% hits;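 active = replicate-average signal at least 3 plate SD below neutral wells, shown as high inhibition, flagging enzyme-inhibiting false positives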;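 note: 0% = DMSO wells with enzyme and 100% = wells lacking enzyme; higher means stronger loss of beta-gal luminescence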
Active calls of the source: *; · = no result shown.

SMILES	APJ antag	EBI2 block	APJ agonist	CXCR6 block	CCR6 antag	EBI2 conf	EBI2 ag	bGal counter
CC(C)(C)n1nnnc1C(CCc1ccccc1)N1CCC2(CC1)C(=O)NCN2c1ccccc1 (stereo unspecified)	·	-4	·	6	·	·	·	·
CC(=O)OC1CCC2(C)C(CCC3C4CC(N5CC5)C(C(C)=O)C4(C)CC(=O)C32)C1 (stereo unspecified)	·	-9	·	-2	-1	·	·	·
CC(C)(C)n1nnnc1C(c1ccccc1)N1CCC2(CC1)C(=O)NCN2c1ccccc1 (stereo unspecified)	·	0	·	-4	·	·	·	·
O=C(COc1ccc(Cl)cc1)N1CCN(C/C=C/c2ccccc2)CC1	-20	96*	1	1	6	86*	1	-13
COc1ccc(-c2ccc3c(c2)CN(C(=O)C(C)(C)C)Cc2cnnn2-3)cc1	·	7	·	6	·	·	·	·
COc1ccc(C(c2nnnn2-c2ccc3c(c2)OCCO3)N2CCC3(CC2)C(=O)NCN3c2ccccc2)cc1 (stereo unspecified)	·	3	·	-2	·	·	·	·
O=C(COc1ccc(Cl)cc1)N1CCN(Cc2ccc([N+](=O)[O-])cc2)CC1	-2	94*	-6	-15	10	79*	0	5
COc1ccc(OCC(=O)N2CCN(CC3CC4C=CC3C4)CC2)cc1 (stereo unspecified)	16	83*	-2	-2	-10	56*	1	2
O=C(COc1ccc(Br)cc1)N1CCN(Cc2ccncc2)CC1	·	68*	·	5	11	54*	-2	-12
COc1ccc(CCn2c(O)c(C=NCc3cccnc3)c(=O)[nH]c2=O)cc1OC	7	-6	0	5	13	·	·	·
CCN1C(=O)C(=Cc2ccc(N3CCOCC3)o2)C(=O)N(CC)C1=S	27	-12	-8	-1	14	·	·	·
Cc1cc([N+](=O)[O-])c(Cl)cc1NC(=O)C(C)C	4	-6	-3	-3	2	·	·	·
COCCCn1c(N)c(C(=O)OCCOC)c2nc3ccccc3nc21	10	13	-9	-5	13	·	·	·
COC(=O)C1=C(c2ccc(OCc3ccccc3)cc2)C[C@@H]2CC[C@H]1N2C(=O)NCc1cccc(OC)c1	-8	57*	-2	15	16	54*	-1	6
CC12CCCCC1N(O)CN2O (stereo unspecified)	18	4	-1	5	60*	·	·	·
Cc1cccc(C)c1-n1nnnc1C(c1cccc2ccccc12)N1CCC(n2c(=O)[nH]c3ccccc32)CC1 (stereo unspecified)	·	42*	·	3	·	35	-1	-18
O=C(Nc1cc(Cl)cc(Cl)c1)N1Cc2ccccc2-n2nncc2C1	·	8	·	-6	·	·	·	·
CC(C)CCNC(=O)c1c(N)n(Cc2ccc3c(c2)OCO3)c2nc3ccccc3nc12	2	48*	-4	1	-30	23	0	-9
NNCc1ccccc1	·	7	·	-11	1	·	·	·
O=C(c1cc2cc(Cl)ccc2[nH]1)N1CCC2(CC1)OCCO2	6	88*	5	-7	10	66*	2	-1
O=C(COc1ccccc1)N1CCN(C/C=C/c2ccccc2)CC1	4	72*	-3	-1	-7	60*	0	-16

Assay outcomes as filed in PubChem.
